Calls of active or inactive are those of the source. The rule behind the calls is not given here.
What was measured:
[1] = system: PC-3; experiment: Cytotoxicity against human PC3 cells assessed as inhibition of cell viability after 48 hrs by MTT assay; format: functional, cell-based; conditions: for IC50: PC-3, 48 h
In short: (§1)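 Cells grown in RPMI 1640 with 10% FBS, penicillin and streptomycin at 37 °C under 5% CO2. After 24 h, medium replaced with medium containing various concentrations. Exposure 48 h, then MTT read-out at 570 nm. IC50 is the concentration giving 50% proliferation inhibition, from dose-response curves; mean ± SD of three independent experiments.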

[2] = system: MGC-803; experiment: Cytotoxicity against human MGC803 cells assessed as inhibition of cell viability after 48 hrs by MTT assay; format: functional, cell-based; conditions: MGC-803, 48 h; in short: as §1
[3] = system: ECa-109 cell line; experiment: Cytotoxicity against human EC109 cells assessed as inhibition of cell viability after 48 hrs by MTT assay; format: functional, cell-based; conditions: ECa-109, 48 h; in short: as §1
[4] = system: PC-3; experiment: Induction of apoptosis in human PC3 cells assessed as early apoptotic cells at 0.5 uM after 48 hrs by annexin V-FITC/propidium iodide staining-based flow cytometric method (reference value: 4.7%); format: functional
[5] = system: PC-3; experiment: Cell cycle arrest in human PC3 cells assessed as accumulation at S phase at 2.5 uM after 48 hrs by propidium iodide staining-based flow cytometric method (reference value: 26.54%); format: functional
[6] = system: PC-3; experiment: Upregulation of Bax levels in human PC3 cells at 0.1 to 2.5 uM after 48 hrs by Western blot method; format: functional, cell-based
In short: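 Bax protein measured by Western blot in PC-3 cells after 48 h at 0, 0.1, 0.5 or 2.5 μM: RIPA lysis, SDS-PAGE, nitrocellulose transfer, overnight primary antibody at 4 °C, ECL detection.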

[7] = system: PC-3; experiment: Anticlonogenic activity against human PC3 cells at 2.5 uM after 1 week by crystal violet staining-based assay; format: functional, cell-based
In short: (§2)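 PC-3 cells seeded, grown 24 h, then given fresh medium containing a range of concentrations and treated for one week. Washed with PBS, fixed in 4% paraformaldehyde, stained with 0.1% crystal violet, imaged. Colonies counted and colony formation efficiency calculated relative to control. Three independent experiments.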

[8] = system: PC-3; experiment: Cell cycle arrest in human PC3 cells assessed as accumulation at G2 phase at 2.5 uM after 48 hrs by propidium iodide staining-based flow cytometric method (reference value: 18.31%); format: functional
[9] = system: GES1; experiment: Cytotoxicity against human GES-1 cells assessed as inhibition of cell viability after 48 hrs by MTT assay; format: cell-based; conditions: GES1, 48 h; in short: as §1
[10] = system: PC-3; experiment: Cell cycle arrest in human PC3 cells assessed as accumulation at G1 phase at 0.1 uM after 48 hrs by propidium iodide staining-based flow cytometric method (reference value: 54.65%); format: functional
[11] = system: PC-3; experiment: Anticlonogenic activity against human PC3 cells assessed as colony formation efficiency at 2.5 uM after 1 week by crystal violet staining-based assay relative to control; format: functional; in short: as §2
[12] = system: PC-3; experiment: Induction of apoptosis in human PC3 cells assessed as early apoptotic cells at 2.5 uM after 48 hrs by annexin V-FITC/propidium iodide staining-based flow cytometric method (reference value: 4.7%); format: functional
[13] = system: PC-3; experiment: Induction of apoptosis in human PC3 cells assessed as late apoptotic cells at 2.5 uM after 48 hrs by annexin V-FITC/propidium iodide staining-based flow cytometric method (reference value: 1.3%); format: functional
[14] = system: PC-3; experiment: Cell cycle arrest in human PC3 cells assessed as accumulation at G2 phase at 0.5 uM after 48 hrs by propidium iodide staining-based flow cytometric method (reference value: 18.31%); format: functional
[15] = biological target: Myc proto-oncogene protein (Homo sapiens) (UniProt P01106); experiment: Inhibition of c-Myc expression in human PC3 cells after 48 hrs by Western blot analysis
Chain of Myc proto-oncogene protein (Homo sapiens) (P01106 whole entry): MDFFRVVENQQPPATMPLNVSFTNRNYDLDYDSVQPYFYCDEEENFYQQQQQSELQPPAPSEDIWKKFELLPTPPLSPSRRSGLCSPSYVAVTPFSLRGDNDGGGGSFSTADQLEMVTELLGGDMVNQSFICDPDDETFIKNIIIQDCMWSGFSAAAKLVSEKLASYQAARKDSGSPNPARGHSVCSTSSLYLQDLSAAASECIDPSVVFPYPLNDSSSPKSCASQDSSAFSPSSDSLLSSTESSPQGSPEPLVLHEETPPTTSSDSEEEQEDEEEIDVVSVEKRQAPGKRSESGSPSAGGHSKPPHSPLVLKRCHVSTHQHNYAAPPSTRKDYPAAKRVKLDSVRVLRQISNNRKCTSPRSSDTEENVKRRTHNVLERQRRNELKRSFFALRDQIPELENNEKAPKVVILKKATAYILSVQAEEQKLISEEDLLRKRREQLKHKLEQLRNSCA

[16] = system: PC-3; experiment: Induction of apoptosis in human PC3 cells assessed as early apoptotic cells at 0.1 uM after 48 hrs by annexin V-FITC/propidium iodide staining-based flow cytometric method (reference value: 4.7%); format: functional
[17] = system: PC-3; experiment: Cytotoxicity against human PC3 cells assessed as inhibition of cell growth at 2.5 uM after 6 to 12 hrs by MTT assay; format: functional, cell-based
[18] = biological target: MAP kinase p38 (Homo sapiens) (UniProt O15264+Q15759+Q16539+P53778); experiment: Inhibition of p38 phosphorylation in human PC3 cells after 48 hrs by Western blot analysis; format: cell-based
In short: (§3)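 PC-3 cells exposed 48 h to 0, 0.1, 0.5 or 2.5 μM. RIPA lysates, BCA protein assay, SDS-PAGE, nitrocellulose transfer, 5% milk block, primary antibodies overnight at 4 °C against p-ERK, p-c-Jun, c-Myc, p38 and p-p38, secondary 1:5000 for 2 h, ECL detection. Levels quantified from three independent experiments.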

[19] = system: PC-3; experiment: Induction of apoptosis in human PC3 cells assessed as late apoptotic cells at 0.1 uM after 48 hrs by annexin V-FITC/propidium iodide staining-based flow cytometric method (reference value: 1.3%); format: functional
[20] = system: PC-3; experiment: Downregulation of cyclin D1 levels in human PC3 cells after 48 hrs by Western blot method; format: functional, cell-based
In short: (§4)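 PC-3 cells treated 48 h at 0, 0.1, 0.5 or 2.5 μM, then lysed in RIPA buffer with protease inhibitors. Protein measured by BCA, separated by SDS-PAGE, transferred to nitrocellulose, blocked in 5% milk, probed overnight at 4 °C for cyclin D1, CDK4, cyclin A and cyclin B1, detected by ECL. Bands quantified; three independent experiments.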

[21] = system: PC-3; experiment: Cell cycle arrest in human PC3 cells assessed as accumulation at S phase at 0.1 uM after 48 hrs by propidium iodide staining-based flow cytometric method (reference value: 26.54%); format: functional
[22] = system: PC-3; experiment: Cell cycle arrest in human PC3 cells assessed as accumulation at G1 phase at 0.5 uM after 48 hrs by propidium iodide staining-based flow cytometric method (reference value: 54.65%); format: functional
[23] = biological target: Transcription factor Jun (Homo sapiens) (UniProt P05412); experiment: Inhibition of c-Jun phosphorylation in human PC3 cells after 48 hrs by Western blot analysis; format: cell-based; in short: as §3
Chain of Transcription factor Jun (Homo sapiens) (P05412 whole entry): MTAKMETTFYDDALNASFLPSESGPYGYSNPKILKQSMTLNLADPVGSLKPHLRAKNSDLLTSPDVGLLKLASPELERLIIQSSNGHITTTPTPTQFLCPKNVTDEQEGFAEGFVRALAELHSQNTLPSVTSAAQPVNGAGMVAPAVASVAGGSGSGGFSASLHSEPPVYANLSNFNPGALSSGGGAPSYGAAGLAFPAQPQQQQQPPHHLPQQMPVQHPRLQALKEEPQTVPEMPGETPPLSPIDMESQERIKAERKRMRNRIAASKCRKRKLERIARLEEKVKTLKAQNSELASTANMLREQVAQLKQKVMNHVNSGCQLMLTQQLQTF

[24] = system: PC-3; experiment: Cell cycle arrest in human PC3 cells assessed as accumulation at G2 phase at 0.1 uM after 48 hrs by propidium iodide staining-based flow cytometric method (reference value: 18.31%); format: functional
[25] = system: PC-3; experiment: Downregulation of beta-catenin levels in human PC3 cells after 48 hrs by Western blot method; format: functional, cell-based
In short: (§5)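 Wnt pathway proteins probed by Western blot in PC-3 cells after 48 h at 0, 0.1, 0.5 or 2.5 μM. RIPA lysis, SDS-PAGE, nitrocellulose, overnight primary antibody at 4 °C, ECL detection. Expression quantified from three independent experiments.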

[26] = system: PC-3; experiment: Cell cycle arrest in human PC3 cells assessed as accumulation at S phase at 0.5 uM after 48 hrs by propidium iodide staining-based flow cytometric method (reference value: 26.54%); format: functional
[27] = system: PC-3; experiment: Downregulation of p38 levels in human PC3 cells after 48 hrs by Western blot analysis; format: functional, cell-based; in short: as §3
[28] = system: PC-3; experiment: Downregulation of TCF4 levels in human PC3 cells after 48 hrs by Western blot method; format: functional, cell-based; in short: as §5
[29] = system: PC-3; experiment: Induction of apoptosis in human PC3 cells assessed as late apoptotic cells at 0.5 uM after 48 hrs by annexin V-FITC/propidium iodide staining-based flow cytometric method (reference value: 1.3%); format: functional
[30] = system: PC-3; experiment: Downregulation of CDK4 levels in human PC3 cells after 48 hrs by Western blot method; format: functional, cell-based; in short: as §4
[31] = species on record: Homo sapiens; experiment: Inhibition of ERK phosphorylation in human PC3 cells after 48 hrs by Western blot analysis; format: cell-based; in short: as §3
[32] = system: PC-3; experiment: Antimigratory activity in human PC3 cells at 0.1 to 2.5 uM after 48 hrs by Hoechst 33258 staining-based transwell assay; format: functional, cell-based
In short: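 Transwell migration: upper chamber holds 10^4 PC-3 cells in medium with 1% FBS plus 0, 0.1, 0.5 or 2.5 μM compound. Lower chamber holds medium with 20% FBS as chemoattractant. After 48 h both chambers washed with PBS, stained with Hoechst 33258, and migrated cells counted by high-content imaging. Three independent experiments.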

[33] = system: PC-3; experiment: Upregulation of Axin levels in human PC3 cells after 48 hrs by Western blot method; format: functional, cell-based; in short: as §5
[34] = system: PC-3; experiment: Cell cycle arrest in human PC3 cells assessed as accumulation at G1 phase at 2.5 uM after 48 hrs by propidium iodide staining-based flow cytometric method (reference value: 54.65%); format: functional

## COc1ccc(-c2coc3cc(OCCCSC(=S)N4CCN(c5ccccn5)CC4)ccc3c2=O)cc1
[1]
  IC50: 17.4 µM
[2]
  IC50: 42 µM
[3]
  IC50: 38.3 µM

## O=c1[nH]cc(F)c(=O)[nH]1 [FLUOROURACIL]
[1]
  IC50: 29.3 µM
[2]
  IC50: 7.21 µM
[3]
  IC50: 10.3 µM

## CCN1CCN(C(=S)SCCCOc2ccc3c(=O)c(-c4ccc(OC)cc4)coc3c2)CC1
[1]
  IC50: 7.08 µM
[2]
  IC50: 54 µM
[3]
  IC50: 36.9 µM

## COc1ccc(-c2coc3cc(OCCSC(=S)N4CCN(C(=O)OC(C)(C)C)CC4)ccc3c2=O)cc1
[1]
  IC50: 3.64 µM
[2]
  IC50: 11.6 µM
[3]
  IC50: 4.09 µM

## COc1ccc(-c2coc3cc(O)ccc3c2=O)cc1 [FORMONONETIN]
[1]
  IC50: 57 µM
[2]
  IC50: > 100 µM
[3]
  IC50: > 100 µM

## COc1ccc(-c2coc3cc(OCCCSC(=S)N4CCOCC4)ccc3c2=O)cc1
[1]
  IC50: 27.4 µM
[2]
  IC50: 49.6 µM
[3]
  IC50: 34 µM

## COc1ccc(-c2coc3cc(OCCCBr)ccc3c2=O)cc1
[1]
  IC50: 62.6 µM
[2]
  IC50: 64.9 µM
[3]
  IC50: 39.7 µM

## COc1ccc(-c2coc3cc(OCCCSC(=S)N4CCN(C(C)=O)CC4)ccc3c2=O)cc1
[1]
  IC50: 4.31 µM
[2]
  IC50: 39.4 µM
[3]
  IC50: 24.7 µM

## COc1ccc(-c2coc3cc(OCCCCSC(=S)N4CCN(C(=O)OC(C)(C)C)CC4)ccc3c2=O)cc1
[1]
  IC50: 4.61 µM
[2]
  IC50: 31.3 µM
[3]
  IC50: 8.84 µM

## COc1ccc(-c2coc3cc(OCCCSC(=S)N4CCN(C(=O)OC(C)(C)C)CC4)ccc3c2=O)cc1
[4]
  Activity: 5.7%
[5]
  Activity: 10.33%
[6]
  Activity: inactive
[7]
  Activity: Dose-dependent effect
[8]
  Activity: 3.66%
[9]
  IC50: > 100 µM
[10]
  Activity: 55.6%
[11]
  Activity: 6%
[1]
  Activity: Dose-dependent effect
  IC50: 1.97 µM
[12]
  Activity: 5.5%
[13]
  Activity: 0.9%
[2]
  IC50: 6.07 µM
[14]
  Activity: 9.1%
[15]
  inhibition: Dose-dependent effect
[16]
  Activity: 6.2%
[17]
  growth inhibition (GI): Active
[18]
  inhibition: Dose-dependent effect
[19]
  Activity: 1.1%
[20]
  Activity: Dose-dependent effect
[21]
  Activity: 26.75%
[22]
  Activity: 61.29%
[23]
  inhibition: Dose-dependent effect
[24]
  Activity: 17.3%
[25]
  Activity: Dose-dependent effect
[26]
  Activity: 29.69%
[27]
  Activity: Dose-dependent effect
[3]
  IC50: 3.54 µM
[28]
  Activity: Dose-dependent effect
[29]
  Activity: 1.3%
[30]
  Activity: Dose-dependent effect
[31]
  inhibition: Dose-dependent effect
[32]
  Activity: Dose-dependent effect
[33]
  Activity: Dose-dependent effect
[34]
  Activity: 83.32%

## COc1ccc(-c2coc3cc(OCCCSC(=S)N4CCN(Cc5ccccc5)CC4)ccc3c2=O)cc1
[1]
  IC50: 14.9 µM
[2]
  IC50: 43.8 µM
[3]
  IC50: 25.3 µM

## COc1ccc(-c2coc3cc(OCCCSC(=S)N4CCN(C)CC4)ccc3c2=O)cc1
[1]
  IC50: 2.21 µM
[2]
  IC50: 21.9 µM
[3]
  IC50: 24.2 µM

## COc1ccc(-c2coc3cc(OCCCCBr)ccc3c2=O)cc1
[1]
  IC50: 55.6 µM
[2]
  IC50: 52.7 µM
[3]
  IC50: 66.3 µM

## COc1ccc(-c2coc3cc(OCCCSC(=S)N4CCCC4)ccc3c2=O)cc1
[1]
  IC50: 19.4 µM
[2]
  IC50: 40 µM
[3]
  IC50: 30.8 µM

## COc1ccc(-c2coc3cc(OCCCCCBr)ccc3c2=O)cc1
[1]
  IC50: 44.8 µM
[2]
  IC50: > 100 µM
[3]
  IC50: 59.1 µM

## COc1ccc(-c2coc3cc(OCCBr)ccc3c2=O)cc1
[1]
  IC50: 41.9 µM
[2]
  IC50: > 100 µM
[3]
  IC50: 55.1 µM

— ChEMBL document CHEMBL4004797, “Design and synthesis of formononetin-dithiocarbamate hybrids that inhibit growth and migration of PC-3 cells via MAPK/Wnt signaling pathways” (Eur J Med Chem, 2017)
